A selection: hits, their analogues and other compounds. The true share with any hit is near 3.7%.
hERG rescue: hERG rescue from dofetilide block, primary screen, cell-based, CHO-hERG, FluxOR thallium flux, dofetilide IC70; Voltage-gated inwardly rectifying potassium channel KCNH2 (Homo sapiens), Q12809; dofetilide IC70 present; activation (rescue from dofetilide block), less the hit threshold, % at 10 µM; hit rate 0.51% among 310,000; AID 1511, 2009;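 active means activation above the mean of controls blocked by dofetilide plus 5 SD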;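 further: thallium influx through hERG after potassium depolarization seen as dye fluorescence rise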
Kir21 inh: inhibitors of mouse Kir2.1 inward-rectifier potassium channel | HEK293-Kir2.1, FluxOR thallium flux fluorescence; hits give low values | hit rate 0.85% among 310,000 | Inward rectifier potassium channel 2 (Mus musculus), P35561 | B-score at 10 µM;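 active means fluorescence ratio B-score at or below minus 3 SD of library scores, with starting-brightness B-score within 2 SD, cut at about -4.2 in these data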;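 further: channel flux triggered by added potassium and thallium sulfate stimulus; B-score of peak minus minimum fluorescence over baseline after thallium stimulus; more negative B-score means stronger Kir2.1 block with less thallium influx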
KCNQ1 block: inhibitors of human KCNQ1 channel, primary screen, cell-based, thallium flux, high-throughput | Potassium voltage-gated channel subfamily KQT member 1 (Homo sapiens), P51787 | B-score at 10 µM | AID 2642, 2010 | CHO-K1 KCNQ1, FluxOR thallium flux fluorescence; hits give high values | hit rate 1.3% among 310,000;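 active means compounds whose thallium flux B-score, printed positive for inhibition, exceeds three library SD while starting fluorescence stays within three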;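 further: channel opened by potassium depolarization with thallium stimulus after 20 min compound exposure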
KCNK3 inh: human KCNK3 channel inhibitors, primary screen, CHO cells, FluxOR thallium flux, B-score; FluxOR fluorescence; hits give low values; B-score at 10 µM; hit rate 0.84% among 340,000; AID 602410, 2012;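 active means B-score under library mean minus 4 SD, starting fluorescence ratio at most library mean plus 5 SD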;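 further: more negative B-score means stronger inhibition of thallium flux through KCNK3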
Target sequence (O14649 whole entry, looked up): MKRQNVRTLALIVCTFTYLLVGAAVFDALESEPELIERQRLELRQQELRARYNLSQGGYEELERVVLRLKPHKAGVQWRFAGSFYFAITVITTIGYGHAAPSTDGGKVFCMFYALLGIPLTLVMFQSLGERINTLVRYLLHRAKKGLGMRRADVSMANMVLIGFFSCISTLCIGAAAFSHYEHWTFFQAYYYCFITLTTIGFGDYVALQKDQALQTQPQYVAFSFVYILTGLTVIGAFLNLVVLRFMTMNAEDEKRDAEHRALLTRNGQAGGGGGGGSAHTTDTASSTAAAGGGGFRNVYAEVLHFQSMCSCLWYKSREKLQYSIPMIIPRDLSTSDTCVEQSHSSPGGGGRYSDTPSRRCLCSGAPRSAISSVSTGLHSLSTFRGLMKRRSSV
KCNQ1 pot: potentiators or activators of KCNQ1 channel, primary screen, cell-based, thallium flux, high-throughput. hit rate 0.35% among 310,000. CHO-K1 KCNQ1, thallium flux FluxOR fluorescence; hits give high values. B-score at 10 µM. Potassium voltage-gated channel subfamily KQT member 1 (Homo sapiens), P51787;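 active means fluorescence ratio B-score, a plate-corrected score, at least three library SD, with initial intensity B-score within 5 SD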
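System: CHO-K1 cells stably expressing KCNQ1 / Medium: assay buffer for compound exposure, DMSO matched across wells / Reagent: thallium- and potassium-containing depolarizing buffer / Compound: one concentration, matched DMSO / Incubation: 20 min compound pretreatment at room temperature / Measured by: kinetic FluxOR fluorescence, 10 s baseline plus 110 s post-stimulus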
KCNK9 block: KCNK9 potassium channel inhibitors, primary screen, HEK293 cells, thallium flux; Potassium channel subfamily K member 9 (Homo sapiens), Q9NPC2; FluxOR thallium flux fluorescence; hits give low values; B-score at 10 µM; hit rate 1.2% among 310,000; AID 488922, 2010;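 active means ratio B-score over 3 SD below the library mean, with starting fluorescence within 5 SD of its mean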;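 further: negative B-score means less thallium flux so channel inhibition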
* = called active by the depositor; i = inactive; nt = no result shown.

SMILES | hERG rescue | Kir21 inh | KCNQ1 block | KCNK3 inh | KCNQ1 pot | KCNK9 block
Cc1ccc(S(=O)(=O)N2CCOC23CCN(S(=O)(=O)c2c(C)cc(C)cc2C)CC3)cc1 | -9 | 0.15 | i | i | i | i
CCc1c(C)nc(SC)n(CC#N)c1=O | 4 | 0.36 | i | i | i | i
N#CC1=C(N)NC(SCc2ccc(F)cc2)=C(C#N)C12CCCCC2 | -26 | -4.4* | i | i | i | i
Cc1ccc(/C=N/NC(=O)CNC(=O)c2cccs2)o1 | -6 | -5.5* | i | i | i | i
CCOc1ccc(-c2noc(CCC(=O)NCC3CCCO3)n2)cc1OC (centres undefined) | -4 | -0.07 | i | i | i | i
O=C1C=C(O)C(n2cncn2)C(c2ccc(F)cc2)C1 (centres undefined) | 5.2* | 0.91 | i | i | i | i
CCOC(=O)c1c(CSc2ccccc2)n(C)c2cc(Br)c(O)c(CN(C)C)c12 | -20 | -1.2 | i | i | i | -6.7*
CCOc1ccc(-c2csc(/C(C#N)=C\c3ccc(O)c([N+](=O)[O-])c3)n2)cc1 | -16 | 0.65 | 6* | i | i | i
Cc1ccc(S(=O)(=O)NC(C(=O)N2CCN(S(=O)(=O)c3cccc(F)c3)CC2)C(C)C)cc1 (centres undefined) | nt | nt | nt | i | nt | nt
Cc1[nH]c2ccccc2c1CC#N | -9 | 0.23 | i | i | i | i
COCCn1c(=O)c2c(nc3n2CC(C)CN3CCc2ccccc2)n(C)c1=O (centres undefined) | -7 | 2 | i | i | i | i
COc1ccc(NC(=O)CN2CCOCC2)cc1 | 7.0* | 1.8 | i | i | i | i
COc1ccc(Cl)cc1NC(=S)NCCSc1ccc(C)cc1 | -8 | -0.04 | i | i | i | -8.1*
O=C(Nc1cccc2cccnc12)c1ccc(Cl)cc1Cl | -2 | 0.06 | i | i | i | i
COc1ccccc1-n1c(=S)sc2c(=O)n(Cc3ccco3)c(SC)nc21 | -13 | -0.96 | 9* | i | i | i
CCCCCn1c(SCc2ccncc2)nc2cc(C(=O)NCc3ccco3)ccc2c1=O | -9 | -1.7 | 10* | i | i | i
Cc1nc2ccccc2c2oc(C(=O)Nc3ccc(C(C)C)cc3)cc12 | -8 | 0.16 | 9* | i | i | i
O=C(c1cccc(S(=O)(=O)N2CCCc3ccccc32)c1)N1CCN(c2ccccc2)CC1 | nt | nt | nt | -9.5* | nt | nt
CN(C)c1nc(SCc2ccccc2Cl)nc2c1CCCC2 | -3 | 0.58 | i | i | i | i
COc1ccc(Cl)cc1NC(=S)NCCC(c1ccccc1)c1ccccc1 | -11 | -3.5 | i | i | i | -8.1*
CC1=NN(/C(=N\c2nnc(C)s2)Nc2ccc(C(C)(C)C)cc2)[C@H](c2ccc(C)cc2)S1 | -5 | 0.82 | 8* | i | i | i
CC(C)(O)CC[C@@H](O)[C@](C)(O)[C@H]1CC[C@@]2(O)C3=CC(=O)[C@@H]4C[C@@H](O)[C@@H](O)C[C@]4(C)[C@H]3CC[C@]12C | -3 | 0.64 | i | i | i | i
Cc1cc(C(=O)OCC(=O)Nc2nc(-c3ccccc3)cs2)c(C)o1 | -4 | -2.6 | i | i | i | i
COC(=O)c1ccc(C2C(C#N)=C(N)Oc3cc(N)ccc32)cc1 (centres undefined) | -3 | -0.28 | i | i | i | i
Cc1c(Cc2ccc3c(c2)OCO3)sc(NC(=O)C(C)(C)C)c1C#N | -5 | 0.94 | i | i | i | -7.6*
SMILES | hERG rescue | Kir21 inh | KCNQ1 block | KCNK3 inh | KCNQ1 pot | KCNK9 block
O=[N+]([O-])c1cc(C=Nc2cccc3c(O)cccc23)ccc1Cl | -8 | -1.4 | 7* | nt | i | i
Cc1nn2c(c1-c1ccc(Cl)cc1)N=C(c1ccco1)CC2c1ccccc1 (centres undefined) | -5 | 0.37 | 7* | i | i | -6.7*
Cc1ccc(OCC(=O)c2c(N)n(C)c(=O)n(C)c2=O)c([N+](=O)[O-])n1 | nt | nt | nt | i | nt | nt
CCC(=O)Nc1ccc(C(=O)CSc2nc3ccccc3cc2CC)cc1 | -8 | -1.5 | i | i | i | -7.2*
CC(=O)NN1C(=O)/C(=C\c2ccc(Br)o2)SC1=S | -12 | -5* | i | i | i | i
Cc1cc(O)cc2c1C(=O)/C(=C/c1ccco1)O2 | -11 | -6 | 11* | i | i | i
COc1cccc(OC)c1C(=O)Nc1cccnc1 | -11 | -0.81 | i | i | i | i
O=C(CN1C(=O)CCOc2ccccc21)Nc1ccc(Cl)c(S(=O)(=O)N2CCOCC2)c1 | nt | nt | nt | i | nt | nt
CCCc1cc(=O)[nH]c(SCCCCN2C(=O)c3ccccc3C2=O)n1 | -23 | -3 | i | i | i | i
Cc1ccsc1/C=N/NC(=O)c1ccc2nc[nH]c2c1 | -11 | -0.44 | i | i | i | i
O=C(CNc1cccc(C(F)(F)F)c1)Nc1cccc(S(=O)(=O)N2CCCC2)c1 | nt | nt | nt | -9.3* | nt | nt
O=C(CS(=O)(=O)Nc1ccc(F)cc1Cl)Nc1ccc(F)cc1Cl | -6 | -0.37 | i | i | i | i
CC1=NNC(=O)C1CC(=O)N/N=C/C=C/c1ccccc1 (centres undefined) | 21* | 0.88 | i | i | i | i
CC1CN(CCOCCOc2ccccc2-c2ccccc2)CC(C)O1 (centres undefined) | -8 | -3.1 | i | i | i | i
CC1=C(C(=O)Nc2ccccc2)C(c2ccco2)C(C#N)=C(SCc2ccccc2)N1 (centres undefined) | -12 | 1.3 | 11* | nt | i | i
Cc1cc(C(=O)C(C)Sc2cccc[n+]2[O-])c(C)n1-c1ccc(Cl)cc1 (centres undefined) | -3 | 0.01 | i | i | i | i
CCCCNC(=S)NNC(=O)c1nn(C)c(C)c1Cl | -14 | 0.3 | i | i | 17* | i
Fc1cccc(C2NN=C(c3ccccc3)S2)c1 (centres undefined) | 11* | 0.09 | i | i | i | i

High-throughput results as filed in PubChem.
